According to ChEMBL document CHEMBL1142148, “Antibiotic susceptibility profile of bifidobacteria as affected by oxgall, acid, and hydrogen peroxide stress” (2007):
In brackets after ≈: the same amount, converted by molar mass.

How the values were obtained:
[1] = system: Bifidobacterium longum; experiment: Antimicrobial activity against 90 mins hydrogen peroxide-stressed Bifidobacterium longum ATCC 15708 after 18 hrs; format: functional
How it was run: (§1)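 Stress applied for 90 min at 37°C under anaerobic conditions, using MRS (initial pH 6.5) containing H2O2 at each strain's own inhibitory concentration. The H2O2 level was set beforehand by microplate tolerance testing. Challenged cells were regrown in MRS for 24 h (footnote: 18 h) before MIC testing by broth microdilution. Median of four repetitions.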

[2] = Antimicrobial activity against 90 mins oxgall-stressed Bifidobacterium infantis ATCC 15697 after 18 hrs; format: functional, Bifidobacterium longum subsp. infantis; conditions: Bifidobacterium longum
How it was run: (§2)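 Cells pelleted from mid-log MRS culture and resuspended in MRS (initial pH 6.5) with 0.3% (wt/vol) oxgall for 90 min anaerobically at 37°C. They were then regrown in MRS pH 6.5 for 24 h (footnote: 18 h) anaerobically and tested for MIC by the same broth microdilution assay. Median of four repetitions.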

[3] = system: Bifidobacterium animalis; experiment: Antimicrobial activity against 60 min 1 M HCl-stressed Bifidobacterium animalis ATCC 27536 after 18 hrs; format: functional
How it was run: (§3)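 Mid-log MRS culture pelleted and resuspended in MRS broth brought to pH 2.0 with 1 M HCl, held anaerobically at 37°C for 60 min, then subcultured in MRS (pH 6.5) for 24 h anaerobically before MIC testing by broth microdilution (as for unstressed cells). Table footnote gives 18 h anaerobic regrowth after the stress. MIC is the median of four repetitions.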

[4] = system: Bifidobacterium longum; experiment: Antimicrobial activity against Bifidobacterium longum P/N 601377; format: functional
How it was run: (§4)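 Broth microdilution in MRS plus 0.05% L-cysteine-HCl. Mid-log culture adjusted to OD650 0.1, giving about 2.5 × 10^4 to 5.0 × 10^4 CFU/well, then added to twofold serial dilutions of agent. Plates incubated anaerobically at 37°C for 18 h and read at OD650. MIC is the lowest concentration matching the uninoculated blank OD, taken as the median of four repeats.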

[5] = system: Bifidobacterium breve; experiment: Antimicrobial activity against 90 mins hydrogen peroxide-stressed Bifidobacterium breve ATCC 15700 after 18 hrs; format: functional; how it was run: as §1
[6] = system: Bifidobacterium animalis; experiment: Antimicrobial activity against 90 mins oxgall-stressed Bifidobacterium animalis ATCC 27536 after 18 hrs; format: functional; how it was run: as §2
[7] = system: Bifidobacterium thermophilum; experiment: Antimicrobial activity against 90 mins hydrogen peroxide-stressed Bifidobacterium thermophilum ATCC 25866 after 18 hrs; format: functional; how it was run: as §1
[8] = system: Bifidobacterium bifidum; experiment: Antimicrobial activity against 90 mins oxgall-stressed Bifidobacterium bifidum R0071 after 18 hrs; format: functional; how it was run: as §2
[9] = system: Bifidobacterium longum; experiment: Antimicrobial activity against 60 min 1 M HCl-stressed Bifidobacterium longum R0175 after 18 hrs; format: functional; how it was run: as §3
[10] = system: Bifidobacterium bifidum; experiment: Antimicrobial activity against 90 mins oxgall-stressed Bifidobacterium bifidum ATCC 15696 after 18 hrs; format: functional; how it was run: as §2
[11] = system: Bifidobacterium bifidum; experiment: Antimicrobial activity against 60 min 1 M HCl-stressed Bifidobacterium bifidum R0071 after 18 hrs; format: functional; how it was run: as §3
[12] = system: Bifidobacterium pseudolongum; experiment: Antimicrobial activity against 90 mins oxgall-stressed Bifidobacterium pseudolongum ATCC 25562 after 18 hrs; format: functional; how it was run: as §2
[13] = system: Bifidobacterium breve; experiment: Antimicrobial activity against 60 min 1 M HCl-stressed Bifidobacterium breve R0070 after 18 hrs; format: functional; how it was run: as §3
[14] = system: Bifidobacterium thermophilum; experiment: Antimicrobial activity against 60 min 1 M HCl-stressed Bifidobacterium thermophilum ATCC 25866 after 18 hrs; format: functional; how it was run: as §3
[15] = system: Bifidobacterium breve; experiment: Antimicrobial activity against 60 min 1 M HCl-stressed Bifidobacterium breve ATCC 15700 after 18 hrs; format: functional; how it was run: as §3
[16] = Antimicrobial activity against Bifidobacterium infantis ATCC 15697; format: functional, Bifidobacterium longum subsp. infantis; conditions: Bifidobacterium longum; how it was run: as §4
[17] = system: Bifidobacterium longum; experiment: Antimicrobial activity against Bifidobacterium longum ATCC 15707; format: functional; how it was run: as §4
[18] = system: Bifidobacterium longum; experiment: Antimicrobial activity against 90 mins hydrogen peroxide-stressed Bifidobacterium longum P/N 601377 after 18 hrs; format: functional; how it was run: as §1
[19] = system: Bifidobacterium bifidum; experiment: Antimicrobial activity against 90 mins oxgall-stressed Bifidobacterium bifidum BB12 after 18 hrs; format: functional; how it was run: as §2
[20] = system: Bifidobacterium animalis; experiment: Antimicrobial activity against 90 mins hydrogen peroxide-stressed Bifidobacterium animalis ATCC 27536 after 18 hrs; format: functional; how it was run: as §1
[21] = system: Bifidobacterium longum; experiment: Antimicrobial activity against 90 mins hydrogen peroxide-stressed Bifidobacterium longum ATCC 15707 after 18 hrs; format: functional; how it was run: as §1
[22] = system: Bifidobacterium breve; experiment: Antimicrobial activity against 90 mins oxgall-stressed Bifidobacterium breve R0070 after 18 hrs; format: functional; how it was run: as §2
[23] = system: Bifidobacterium pseudolongum; experiment: Antimicrobial activity against 60 min 1 M HCl-stressed Bifidobacterium pseudolongum ATCC 25562 after 18 hrs; format: functional; how it was run: as §3
[24] = Antimicrobial activity against 60 min 1 M HCl-stressed Bifidobacterium infantis ATCC 15697 after 18 hrs; format: functional, Bifidobacterium longum subsp. infantis; conditions: Bifidobacterium longum; how it was run: as §3
[25] = system: Bifidobacterium bifidum; experiment: Antimicrobial activity against Bifidobacterium bifidum R0071; format: functional; how it was run: as §4
[26] = system: Bifidobacterium longum; experiment: Antimicrobial activity against Bifidobacterium longum ATCC 15708; format: functional; how it was run: as §4
[27] = system: Bifidobacterium thermophilum; experiment: Antimicrobial activity against 90 mins oxgall-stressed Bifidobacterium thermophilum ATCC 25866 after 18 hrs; format: functional; how it was run: as §2
[28] = system: Bifidobacterium bifidum; experiment: Antimicrobial activity against Bifidobacterium bifidum BB12; format: functional; how it was run: as §4
[29] = system: Bifidobacterium breve; experiment: Antimicrobial activity against Bifidobacterium breve ATCC 15700; format: functional; how it was run: as §4
[30] = system: Bifidobacterium longum; experiment: Antimicrobial activity against 90 mins oxgall-stressed Bifidobacterium longum ATCC 15707 after 18 hrs; format: functional; how it was run: as §2
[31] = system: Bifidobacterium longum; experiment: Antimicrobial activity against 90 mins oxgall-stressed Bifidobacterium longum R0175 after 18 hrs; format: functional; how it was run: as §2
[32] = system: Bifidobacterium breve; experiment: Antimicrobial activity against Bifidobacterium breve R0070; format: functional; how it was run: as §4
[33] = system: Bifidobacterium thermophilum; experiment: Antimicrobial activity against Bifidobacterium thermophilum ATCC 25866; format: functional; how it was run: as §4
[34] = system: Bifidobacterium bifidum; experiment: Antimicrobial activity against 90 mins hydrogen peroxide-stressed Bifidobacterium bifidum BB12 after 18 hrs; format: functional; how it was run: as §1
[35] = system: Bifidobacterium longum; experiment: Antimicrobial activity against 90 mins oxgall-stressed Bifidobacterium longum ATCC 15708 after 18 hrs; format: functional; how it was run: as §2
[36] = system: Bifidobacterium breve; experiment: Antimicrobial activity against 90 mins hydrogen peroxide-stressed Bifidobacterium breve R0070 after 18 hrs; format: functional; how it was run: as §1
[37] = system: Bifidobacterium longum; experiment: Antimicrobial activity against 60 min 1 M HCl-stressed Bifidobacterium longum ATCC 15707 after 18 hrs; format: functional; how it was run: as §3
[38] = system: Bifidobacterium longum; experiment: Antimicrobial activity against 60 min 1 M HCl-stressed Bifidobacterium longum P/N 601377 after 18 hrs; format: functional; how it was run: as §3
[39] = system: Bifidobacterium longum; experiment: Antimicrobial activity against 90 mins oxgall-stressed Bifidobacterium longum P/N 601377 after 18 hrs; format: functional; how it was run: as §2
[40] = system: Bifidobacterium bifidum; experiment: Antimicrobial activity against 90 mins hydrogen peroxide-stressed Bifidobacterium bifidum R0071 after 18 hrs; format: functional; how it was run: as §1
[41] = system: Bifidobacterium animalis; experiment: Antimicrobial activity against Bifidobacterium animalis ATCC 27536; format: functional; how it was run: as §4
[42] = system: Bifidobacterium breve; experiment: Antimicrobial activity against 90 mins oxgall-stressed Bifidobacterium breve ATCC 15700 after 18 hrs; format: functional; how it was run: as §2
[43] = system: Bifidobacterium longum; experiment: Antimicrobial activity against Bifidobacterium longum R0175; format: functional; how it was run: as §4
[44] = system: Bifidobacterium pseudolongum; experiment: Antimicrobial activity against Bifidobacterium pseudolongum ATCC 25562; format: functional; how it was run: as §4
[45] = system: Bifidobacterium longum; experiment: Antimicrobial activity against 90 mins hydrogen peroxide-stressed Bifidobacterium longum R0175 after 18 hrs; format: functional; how it was run: as §1
[46] = system: Bifidobacterium bifidum; experiment: Antimicrobial activity against 60 min 1 M HCl-stressed Bifidobacterium bifidum BB12 after 18 hrs; format: functional; how it was run: as §3
[47] = system: Bifidobacterium bifidum; experiment: Antimicrobial activity against Bifidobacterium bifidum ATCC 15696; format: functional; how it was run: as §4

## CC[C@H]1OC(=O)[C@H](C)[C@@H](O[C@H]2C[C@@](C)(OC)[C@@H](O)[C@H](C)O2)[C@H](C)[C@@H](O[C@@H]2O[C@H](C)C[C@H](N(C)C)[C@H]2O)[C@](C)(O)C[C@@H](C)C(=O)[C@H](C)[C@@H](O)[C@]1(C)O [ERYTHROMYCIN]
[1]
  MIC: 0.98 µg/mL (≈ 1.34 µM)
[2]
  MIC: 3.9 µg/mL (≈ 5.31 µM)
[3]
  MIC: 1.9 µg/mL (≈ 2.59 µM)
[4]
  MIC: 0.98 µg/mL (≈ 1.34 µM)
[5]
  MIC: 0.98 µg/mL (≈ 1.34 µM)
[6]
  MIC: 1.9 µg/mL (≈ 2.59 µM)
[7]
  MIC: 0.98 µg/mL (≈ 1.34 µM)
[8]
  MIC: 3.9 µg/mL (≈ 5.31 µM)
[9]
  MIC: 0.98 µg/mL (≈ 1.34 µM)
[10]
  MIC: 3.9 µg/mL (≈ 5.31 µM)
[11]
  MIC: 0.98 µg/mL (≈ 1.34 µM)
[12]
  MIC: 3.9 µg/mL (≈ 5.31 µM)
[13]
  MIC: 0.98 µg/mL (≈ 1.34 µM)
[14]
  MIC: 0.98 µg/mL (≈ 1.34 µM)
[15]
  MIC: 3.9 µg/mL (≈ 5.31 µM)
[16]
  MIC: 15.6 µg/mL (≈ 21.3 µM)
[17]
  MIC: 0.98 µg/mL (≈ 1.34 µM)
[18]
  MIC: 1.9 µg/mL (≈ 2.59 µM)
[19]
  MIC: 3.9 µg/mL (≈ 5.31 µM)
[20]
  MIC: 0.98 µg/mL (≈ 1.34 µM)
[21]
  MIC: 0.98 µg/mL (≈ 1.34 µM)
[22]
  MIC: 0.98 µg/mL (≈ 1.34 µM)
[23]
  MIC: 3.9 µg/mL (≈ 5.31 µM)
[24]
  MIC: 3.9 µg/mL (≈ 5.31 µM)
[25]
  MIC: 1.9 µg/mL (≈ 2.59 µM)
[26]
  MIC: 3.9 µg/mL (≈ 5.31 µM)
[27]
  MIC: 3.9 µg/mL (≈ 5.31 µM)
[28]
  MIC: 15.6 µg/mL (≈ 21.3 µM)
[29]
  MIC: 1.95 µg/mL (≈ 2.66 µM)
[30]
  MIC: 3.9 µg/mL (≈ 5.31 µM)
[31]
  MIC: 1.9 µg/mL (≈ 2.59 µM)
[32]
  MIC: 0.98 µg/mL (≈ 1.34 µM)
[33]
  MIC: 0.98 µg/mL (≈ 1.34 µM)
[34]
  MIC: 0.98 µg/mL (≈ 1.34 µM)
[35]
  MIC: 1.9 µg/mL (≈ 2.59 µM)
[36]
  MIC: 0.98 µg/mL (≈ 1.34 µM)
[37]
  MIC: 0.98 µg/mL (≈ 1.34 µM)
[38]
  MIC: 0.98 µg/mL (≈ 1.34 µM)
[39]
  MIC: 3.9 µg/mL (≈ 5.31 µM)
[40]
  MIC: 500 µg/mL (≈ 681 µM)
[41]
  MIC: 3.9 µg/mL (≈ 5.31 µM)
[42]
  MIC: 0.98 µg/mL (≈ 1.34 µM)
[43]
  MIC: 0.98 µg/mL (≈ 1.34 µM)
[44]
  MIC: 3.9 µg/mL (≈ 5.31 µM)
[45]
  MIC: 0.98 µg/mL (≈ 1.34 µM)
[46]
  MIC: 3.9 µg/mL (≈ 5.31 µM)
[47]
  MIC: 7.8 µg/mL (≈ 10.6 µM)
